In brackets after ≈: the same amount, converted by molar mass. Square brackets hold non-standard residues; d marks the D form. Peptide text beside a SMILES is read from it. Trp(5-Cl) = N[C@@H](Cc1c[nH]c2ccc(Cl)cc12)C(=O)O; dAsn(3R-OH) = NC(=O)[C@H](O)[C@@H](N)C(=O)O; aIle = CC[C@@H](C)[C@H](N)C(=O)O; Orn = NCCC[C@H](N)C(=O)O

What all share (assay type): functional
One assay concerns Bacillus subtilis. As to the kind of experiment: Antibacterial activity against Bacillus subtilis KCTC 1021 after 24 hrs by broth microdilution method. As to conditions: KCTC 1021, 24 h. The procedure, abridged: (§1)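 Broth microdilution in Mueller–Hinton broth. Strains grown to mid-log phase and diluted 1000-fold in the same medium. Cells at 10^5/mL, 0.2 mL/well. Test samples prepared in DMSO (final ≤0.05%), with 0.05% DMSO as vehicle control. Serial 2-fold dilutions, 24 h at 37 °C. Growth read as absorbance at 650 nm. MIC is the lowest concentration giving complete growth inhibition, done in triplicate.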
On the technique in general: Dilution methods test growth across graded concentrations, often in twofold steps.

The next assay has as its system Streptococcus pneumoniae. Kind of assay: Antibacterial activity against Streptococcus pneumoniae KCTC 5412 after 24 hrs by broth microdilution method. Particulars: KCTC 5412, 24 h. The procedure, abridged:
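Broth microdilution with cells grown in Todd–Hewitt medium instead of Mueller–Hinton broth. Cells at 10^5/mL, 0.2 mL/well. Test samples prepared in DMSO (final ≤0.05%), with 0.05% DMSO as vehicle control. Serial 2-fold dilutions, 24 h at 37 °C. Growth read as absorbance at 650 nm. MIC is the lowest concentration giving complete growth inhibition, done in triplicate.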

Assay [1] concerns Staphylococcus aureus. As to the kind of experiment: Antibacterial activity against quinolone-resistant Staphylococcus aureus CCARM 3505 after 24 hrs by broth microdilution method. Particulars: CCARM 3505, 24 h. The gist of the method: (§2)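 Broth microdilution in Mueller−Hinton broth. Strains grown to mid-log phase in the same medium and diluted 1000-fold, then inoculated at 10^5 cells/mL. Compounds dissolved in DMSO (final ≤0.05%) and tested as serial 2-fold dilutions; 0.05% DMSO as vehicle control. Incubated 24 h at 37 °C with growth read as absorbance at 650 nm. MIC taken as the lowest concentration completely inhibiting growth, in triplicate.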

A further assay deals with Enterococcus faecalis. Kind of assay: Antibacterial activity against Enterococcus faecalis KCTC 5191 after 24 hrs by broth microdilution method. As to conditions: KCTC 5191, 24 h. The gist of the method: as §1
For assay [2], the system named is Staphylococcus aureus. As to the kind of experiment: Antibacterial activity against methicillin-resistant Staphylococcus aureus CCARM 3167 after 24 hrs by broth microdilution method. Particulars: CCARM 3167, 24 h. The gist of the method: as §2
For the next assay, the system named is Pseudomonas aeruginosa. As to the kind of experiment: Antibacterial activity against Pseudomonas aeruginosa KCTC 2004 after 24 hrs by broth microdilution method. Particulars: KCTC 2004, 24 h. The gist of the method:
as §1

For assay [3], the system named is Staphylococcus aureus. Kind of assay: Antibacterial activity against Staphylococcus aureus RN4220 after 24 hrs by broth microdilution method. Particulars: RN4220, 24 h. The gist of the method:
as §2

Another assay concerns Escherichia coli. Kind of assay: Antibacterial activity against Escherichia coli CCARM 1356 after 24 hrs by broth microdilution method. As to conditions: CCARM 1356, 24 h. The gist of the method:
as §1

Broadly, the MIC is the lowest concentration found to suppress growth. Read a low MIC as a more susceptible organism. Take `CC[C@@H](C)[C@@H]1NC(=O)[C@@H](CCC(C)C)NC(=O)[C@@H](C(C)C)NC(=O)[C@H](Cc2c[nH]c3ccc(Cl)cc23)NC(=O)[C@@H]([C@@H](O)C(N)=O)NC(=O)[C@H](CCCN)NC1=O`: the minimum inhibitory concentration (MIC) in the assay with Bacillus subtilis worked out at 8 µg/mL (≈ 9.95 µM); with Streptococcus pneumoniae it was 16 µg/mL (≈ 19.9 µM); in the assay with Staphylococcus aureus [1], 8 µg/mL (≈ 9.95 µM); with Enterococcus faecalis, 8 µg/mL (≈ 9.95 µM); against Staphylococcus aureus [2], 16 µg/mL (≈ 19.9 µM); in the assay on Pseudomonas aeruginosa it was 128 µg/mL (≈ 159 µM). Further, the MIC in the assay with Staphylococcus aureus [3] amounted to 16 µg/mL (≈ 19.9 µM); with Escherichia coli it was 128 µg/mL (≈ 159 µM).

Turning to `CC[C@@H](C)[C@@H]1NC(=O)[C@@H](CC(C)C)NC(=O)[C@@H](C(C)C)NC(=O)[C@H](Cc2c[nH]c3ccc(Cl)cc23)NC(=O)[C@@H]([C@@H](O)C(N)=O)NC(=O)[C@H](CCCN)NC1=O` (cyclo([Orn][dAsn(3R-OH)][Trp(5-Cl)][dV][dL][aIle])), the MIC was determined as 8 µg/mL (≈ 10.1 µM) with Bacillus subtilis; 8 µg/mL (≈ 10.1 µM) in the assay with Streptococcus pneumoniae; 16 µg/mL (≈ 20.2 µM) against Staphylococcus aureus [1]; 8 µg/mL (≈ 10.1 µM) in the assay with Enterococcus faecalis; 32 µg/mL (≈ 40.5 µM) against Staphylococcus aureus [2]; 128 µg/mL (≈ 162 µM) against Pseudomonas aeruginosa. In addition, the MIC against Staphylococcus aureus [3] came to 16 µg/mL (≈ 20.2 µM); in the assay with Escherichia coli, 64 µg/mL (≈ 81 µM).

As to `O=C(O)c1cn(C2CC2)c2cc(N3CCNCC3)c(F)cc2c1=O` [CIPROFLOXACIN], the minimum inhibitory concentration (MIC) against Bacillus subtilis amounted to 0.015 µg/mL (≈ 0.0453 µM); against Staphylococcus aureus [1], 32 µg/mL (≈ 96.6 µM); in the assay with Enterococcus faecalis it was 1 µg/mL (≈ 3.02 µM); in the assay with Staphylococcus aureus [2] it was 4 µg/mL (≈ 12.1 µM); in the assay on Escherichia coli, 64 µg/mL (≈ 193 µM).

The values above are taken from ChEMBL document CHEMBL4130534, “Genomics-Driven Discovery of Chlorinated Cyclic Hexapeptides Ulleungmycins A and B from a Streptomyces Species” (2017).
